High-throughput results as filed in PubChem.
The sample as a whole holds a higher share of hits than the screen did.
ALR H2O2 inh: inhibitors of human ALR sulfhydryl oxidase, primary screen, biochemical, H2O2 detection, HRP-luminol luminescence, single point; FAD-linked sulfhydryl oxidase ALR (Homo sapiens), P55789; purified ALR, DTT oxidation; inhibition, % (no concentration beside the values); actives 3.8% (n = 290,000); AID 485317, 2010;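 active = mean replicate inhibition above about 79%, with every replicate also reaching it, limit read from the data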
Target sequence (P55789 whole entry, looked up): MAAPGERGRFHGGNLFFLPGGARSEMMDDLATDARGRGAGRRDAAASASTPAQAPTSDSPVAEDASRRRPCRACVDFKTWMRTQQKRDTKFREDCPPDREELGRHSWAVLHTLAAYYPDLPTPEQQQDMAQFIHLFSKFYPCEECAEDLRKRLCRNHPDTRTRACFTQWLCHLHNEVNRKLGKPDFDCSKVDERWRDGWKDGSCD
T cell modulator: modulators of CD8 T cell-vesicle binding, primary screen, mouse 2C CD8+ T cells, flow cytometry; actives 0.068% (n = 330,000); 2C CD8+ T cell-vesicle binding; active compounds read low; response (vesicle binding), % at 7 µM;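 active = response, share of CD8 T cells binding vesicles, and their 90th percentile fluorescence all below set limits, cut at about 80% in these data, passing the limit was not always enough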;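 note: values below 100% mean blocked vesicle binding to the CD8+ T cells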
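incubation = binding step 1.5 h, 37 °C, antibody labelling 20 min, ice | test system = 2C mouse CD8+ T cells | read-out basis = percent CD8+ FL2 mean versus row control | controls = Peptide-free naked vesicles (low) and QL9 vesicles with 0.7% DMSO vehicle (high) | detection = flow cytometry of vesicle-bound cells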
Glyco luc inh: increase of ERlucT glycosylation luciferase signal, primary screen, N-linked glycosylation inhibitor project, D54 ERlucT cells, luminescence, set 2. D54 ERlucT glycosylation luciferase reporter, 24 h; percent of 100 nM tunicamycin response. reporter increase, % at 12.5 µM. actives 0.23% (n = 360,000). AID 588692, 2011;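 active = mean luciferase reporter signal, scaled so untreated is 0 and the glycosylation-blocking control 100, at or above a set limit in every replicate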;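 note: luciferase carries N-glycosylation sites so blocking glycosylation raises the light; 0% = median of neutral control wells and 100% = median of 100 nM tunicamycin wells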
Starred values were filed as active, the others as inactive; i = inactive; ? = inconclusive; . = not tested or not shown.

SMILES	ALR H2O2 inh	T cell modulator	Glyco luc inh
CN(C)c1ccc(C=O)c(Oc2ccccc2)c1	.	.	0
N#Cc1ccccc1S(=O)(=O)N1CCN(C(=O)c2cccc(S(=O)(=O)N3CCCC3)c2)CC1	.	.	2
CCOC(=O)C1CCN(S(=O)(=O)c2ccc(Cl)s2)CC1	-1	483	0
CSc1nc2ccc3nc(NC(=O)c4ccc(Cl)s4)sc3c2s1	91*	503	-1
O=C(N=C1SC2CS(=O)(=O)CC2N1Cc1ccccc1)C1CC1 (configuration not stated)	.	.	2
COc1ccc(S(=O)(=O)NCc2ccc(C(=O)NCCN(C)Cc3ccccc3)cc2)cc1	.	.	-4
CN(NC(=O)NN)c1ncc(C(F)(F)F)cc1Cl	-15	665	1
COc1ccc(C(=O)NCc2nnc(SCC(=O)NC3CCCCC3)n2C)cc1	1	218	0
O=C(CN1CCOCC1)N1c2ccccc2Sc2ccccc21	4	294	-1
Cc1nnc(N2C(=O)C(=O)/C(=C(/O)c3ccc4c(c3)OCCO4)C2c2ccc([N+](=O)[O-])cc2)s1 (configuration not stated)	15	516	2
CN(CC(=O)Nc1ccccc1Br)C(=O)CNC(=O)Cc1cccc2ccccc12	-6	172	1
COc1ccc(NC(=O)COC(=O)Cc2c(F)cccc2Cl)cc1OC	-8	247	-1
Cn1ccnc1SCC(=O)Nc1ccc(F)c([N+](=O)[O-])c1	-11	289	-1
O=C(C1CCN(S(=O)(=O)c2cnc[nH]2)CC1)N1CCN(c2ccc([N+](=O)[O-])cc2)CC1	18	298	2
O=C1CCC/C(=N/NC(=O)c2cc(NS(=O)(=O)c3cccs3)cc(NS(=O)(=O)c3cccs3)c2)C1	44	353	1
O=C(CSc1nc(O)c(Cc2ccccc2)c(=O)[nH]1)Nc1ccccc1	99*	494	2
N#C/C(=C\c1ccc(F)c(F)c1)C(=O)NC1CCCCC1	98*	525	1
O=c1cc(CO)oc(CN2CCN(c3ccccc3)CC2)c1O	98*	518	1
CSC(=NC#N)N1CCN(c2ccccn2)CC1	53	165	0
CC(C)CC(NC(=O)c1ccc(Cl)cc1)C(=O)OCC(=O)c1ccc2c(c1)NC(=O)CO2 (configuration not stated)	3	215	60*
N#C/C(=N\Nc1ccccc1Cl)C(=O)c1ccccc1	.	189	2
COc1ccc2c(c1OC)C(=O)OC2CC(=O)c1ccc(O)c(O)c1 (configuration not stated)	99*	405	3
CCc1cc2c3c(c1)C(C)CC(C)(C)N3C(=O)/C2=C1\SC(=O)NC1=O (configuration not stated)	97*	200	0
CCOC(=O)C1CCCN(C(=O)c2cc(S(=O)(=O)Nc3ccccc3OC)ccc2C)C1 (configuration not stated)	-3	258	1
O=C(Nc1ccc(OCc2ccccc2)cc1)c1cccs1	5	175	-5
SMILES	ALR H2O2 inh	T cell modulator	Glyco luc inh
c1ccc(N2CCN(c3ccccc3)C2c2cccs2)cc1	99*	351	2
COc1ccc(C(=O)N2CCCC(Nc3ccc(F)cc3)C2)cc1F (configuration not stated)	65	232	1
C/C(=N\Nc1nc2ccccc2[nH]1)c1cc2ccccc2o1	?	156	-4
CC(C)(C)C(=O)Nc1ccc(-c2cnco2)cc1	2	212	-1
CC(Sc1nnc(C2CC2)n1C1CC1)C(=O)c1ccc(F)cc1 (configuration not stated)	6	281	-3
Cc1ccc(-c2nc(-c3cccnc3)sc2CC(=O)O)cc1	99*	i	2
Cc1oc(-c2ccc(Cl)cc2)nc1CSCC(=O)NCCCN1CCOCC1	99*	229	-1
CCc1ccc(-c2nc(CN3CCC(C(=O)NCc4ccco4)CC3)c(C)o2)cc1	-8	287	.
CCCCn1c(-c2nn(C)c(C)c2Cl)n[nH]c1=S	48	370	1
Cc1cc(-c2nnc(SCC(=O)NC3CCCC3)o2)no1	-6	706	-1
Cc1nn(CC(=O)NCCc2cccs2)c(=O)c2cc3ccccc3n12	2	190	3
CCCCN(C)S(=O)(=O)c1ccc(C(=O)Nc2nnc(-c3ccco3)o2)cc1	84*	186	4
Cn1cccc1CC(=O)N/N=C\c1ccccc1	66	348	1
CCOC(=O)c1c(C)[nH]c(C(=O)COC(=O)CNS(=O)(=O)c2ccc(C)cc2)c1C	0	262	1
COc1ccc(-c2ccc(C(=O)NCCc3ccccc3)c3occc23)c(C)c1	.	.	0
CCc1sc(C(=O)Nc2nc(-c3ccccn3)cs2)cc1C	3	824	-2
Cc1ccc(O)c(C(=O)C=Cc2ccccc2)c1	.	.	30*
CCCC(C(=O)Nc1cccc(S(=O)(=O)N2CCCC2)c1)c1ccccc1 (configuration not stated)	-8	364	-4
C/C(Cl)=C\Cn1c(Nc2ccccc2)nc2c1c(=O)n(C)c(=O)n2C	87*	320	-1
CCOC(=O)c1c(NC(=S)Nc2ccccc2)sc2c1CCN(CC)C2	87*	350	0
O=C(CSC1=Nc2ccccc2C2CC=NN12)Nc1ccc(F)c(F)c1F (configuration not stated)	71	354	0
CCOc1ccc(CCNC(=O)CCNS(=O)(=O)c2ccc(Br)cc2)cc1OCC	-1	438	0
Cc1ccc(S(=O)(=O)N2CCN(C(=O)COC(=O)COc3ccc(Cl)cc3)CC2)c(C)c1	.	.	1
COc1ccc(-c2csc(C3=C(O)CN(CCCN4CCCC4=O)C3=N)n2)cc1OC	96*	193	-1
CCCc1cc(=O)[nH]c(SCC(=O)Nc2ccc(C)cc2)n1	-7	188	3
SMILES	ALR H2O2 inh	T cell modulator	Glyco luc inh
O=C(O)/C=C/c1cn(Cc2ccccc2)nc1-c1cccnc1	-3	186	1
Nc1cc(F)ccc1N1CCCCCC1	-16	487	2
O=C(Nc1ccc(S(=O)(=O)NCc2ccccc2)cc1)C1CCCCC1	-16	201	-4
Cc1ccc(NC(=O)c2cccc(S(=O)(=O)N3CCCCC3)c2)cc1	-16	373	-3
COc1ccc(N=Nc2c(C)n[nH]c2C)cc1	-2	310	0
Cc1ccccc1CSCCNC(=O)CSCc1ccc([N+](=O)[O-])cc1	99*	286	0
O=C(Oc1ccccc1-c1csnn1)c1cccs1	99*	382	0
O/N=C(\COc1ccccc1O)c1ccccc1	77*	320	0
CC1(C)ON=C(c2ccc(C(F)(F)F)cc2)NC1=O	.	.	-5
CN(C)S(=O)(=O)N1CCN(c2ccc([N+](=O)[O-])c(N3CCCCC3)c2)CC1	-3	410	0
Cc1cc(Br)cc(C=Nc2ccc(N3CCOCC3)cc2)c1O	36	519	6
CCc1ccc(C(O)c2ncc(-c3ccc4ccccc4c3)[nH]2)cc1 (configuration not stated)	.	.	0
COc1ccccc1N1CCN(S(=O)(=O)c2c(C)[nH]c(=O)[nH]c2=O)CC1	97*	162	1
CNC1(c2nnnn2-c2ccccc2C)CCOC(C)(C)C1 (configuration not stated)	.	244	0
